Laboratory results reported in ChEMBL document CHEMBL3297654, “Synthesis, antimicrobial and cytotoxic activities, and structure-activity relationships of gypsogenin derivatives against human cancer cells” (Eur J Med Chem, 2014).
Activity calls are given as the source filed them. The rule behind the calls is not given here.

Legend:
Micrococcus luteus [1] = test: Antimicrobial activity against Micrococcus luteus ATCC 9341 assessed as zone of inhibition at 15 mg for 24 hrs at 30 degC by disk diffusion test; assay type: functional; conditions: ATCC 9341, 24 h, read-out: DIZ
Enterococcus faecalis [2] = test: Antimicrobial activity against Enterococcus faecalis ATCC 29212 assessed as zone of inhibition at 15 mg for 24 hrs at 37 degC by disk diffusion test; assay type: functional, organism-based
Bacillus subtilis [3] = test: Antimicrobial activity against Bacillus subtilis ATCC 6633 assessed as zone of inhibition at 15 mgby disk diffusion test; assay type: functional
HL-60 [4] = test: Antiproliferative activity against human HL60 cells after 24 and 72 hrs by MTT assay; assay type: functional, cell-based
Procedure, shortened: (§1)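 ATCC human cell lines are kept in RPMI, DMEM or McCoy's 5A with 10–15% heat-inactivated FCS at 37 °C and 5% CO2. They are seeded at 1×10^4–1×10^5 cells/mL in 48-well plates and exposed to 0.5, 10, 20 or 40 µM. Viability is read by MTT (590 nm) at 24 and 72 h. Growth is expressed relative to untreated cells and IC50 is fitted, in triplicate.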

HT-29 [5] = test: Antiproliferative activity against human HT-29 cells after 24 and 72 hrs by MTT assay; assay type: functional, cell-based; procedure, shortened: as §1
Caco-2 [6] = test: Antiproliferative activity against human Caco2 cells after 24 and 72 hrs by MTT assay; assay type: functional, cell-based; procedure, shortened: as §1
[7] = Antiproliferative activity against human Saos2 cells after 24 and 72 hrs by MTT assay; assay type: functional, cell-based; conditions: SAOS-2; procedure, shortened: as §1
MCF7 [8] = test: Antiproliferative activity against human MCF7 cells after 24 and 72 hrs by MTT assay; assay type: functional, cell-based; procedure, shortened: as §1
HeLa [9] = test: Antiproliferative activity against human HeLa cells after 24 and 72 hrs by MTT assay; assay type: functional, cell-based; procedure, shortened: as §1
HL-60 [10] = test: Induction of apoptosis in human HL60 cells at 0.5 uM after 48 hrs by Hoechst 33258/propidium iodide staining based phase contrast microscopic analysis; assay type: functional
Procedure, shortened: (§2)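 Cells in 48-well plates treated with 0.5, 10, 20 or 40 µM for 24 and 48 h. Values are read at 48 h, 20 µM for test agents and 0.5 µM for controls. Staining is Hoechst 33258/propidium iodide double staining with fluorescence microscopy. Blue nuclei are viable or early-to-mid apoptotic, and pink nuclei are late apoptotic or necrotic. Apoptosis and necrosis are scored from chromatin condensation as % of cells. Cells are grown at 37 °C in 5% CO2 in RPMI, DMEM or McCoy's 5A with 10–15% heat-inactivated FCS.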

HT-29 [11] = test: Induction of apoptosis in human HT-29 cells at 0.5 uM after 48 hrs by Hoechst 33258/propidium iodide staining based phase contrast microscopic analysis; assay type: functional; procedure, shortened: as §2
Caco-2 [12] = test: Induction of apoptosis in human Caco2 cells at 0.5 uM after 48 hrs by Hoechst 33258/propidium iodide staining based phase contrast microscopic analysis; assay type: functional; procedure, shortened: as §2
SAOS-2 [13] = test: Induction of apoptosis in human Saos2 cells at 0.5 uM after 48 hrs by Hoechst 33258/propidium iodide staining based phase contrast microscopic analysis; assay type: functional; procedure, shortened: as §2
MCF7 [14] = test: Induction of apoptosis in human MCF7 cells at 0.5 uM after 48 hrs by Hoechst 33258/propidium iodide staining based phase contrast microscopic analysis; assay type: functional; procedure, shortened: as §2
HeLa [15] = test: Induction of apoptosis in human HeLa cells at 0.5 uM after 48 hrs by Hoechst 33258/propidium iodide staining based phase contrast microscopic analysis; assay type: functional; procedure, shortened: as §2
HL-60 [16] = test: Induction of necrosis in human HL60 cells at 0.5 uM after 48 hrs by Hoechst 33258/propidium iodide staining based phase contrast microscopic analysis; assay type: functional; procedure, shortened: as §2
HT-29 [17] = test: Induction of necrosis in human HT-29 cells at 0.5 uM after 48 hrs by Hoechst 33258/propidium iodide staining based phase contrast microscopic analysis; assay type: functional; procedure, shortened: as §2
Caco-2 [18] = test: Induction of necrosis in human Caco2 cells at 0.5 uM after 48 hrs by Hoechst 33258/propidium iodide staining based phase contrast microscopic analysis; assay type: functional; procedure, shortened: as §2
SAOS-2 [19] = test: Induction of necrosis in human Saos2 cells at 0.5 uM after 48 hrs by Hoechst 33258/propidium iodide staining based phase contrast microscopic analysis; assay type: functional; procedure, shortened: as §2
MCF7 [20] = test: Induction of necrosis in human MCF7 cells at 0.5 uM after 48 hrs by Hoechst 33258/propidium iodide staining based phase contrast microscopic analysis; assay type: functional; procedure, shortened: as §2
HeLa [21] = test: Induction of necrosis in human HeLa cells at 0.5 uM after 48 hrs by Hoechst 33258/propidium iodide staining based phase contrast microscopic analysis; assay type: functional; procedure, shortened: as §2
Escherichia coli = test: Antimicrobial activity against Escherichia coli ATCC 25922 assessed as zone of inhibition at 10 mg for 24 hrs at 37 degC by disk diffusion test; assay type: functional, organism-based
Salmonella typhimurium = test: Antimicrobial activity against Salmonella typhimurium ATCC 14028 assessed as zone of inhibition at 10 mg for 24 hrs at 37 degC by disk diffusion test; assay type: functional; conditions: Salmonella enterica subsp. enterica serovar Typhimurium
Micrococcus luteus [22] = test: Antimicrobial activity against Micrococcus luteus ATCC 9341 assessed as zone of inhibition at 10 mg for 24 hrs at 30 degC by disk diffusion test; assay type: functional
Staphylococcus aureus = test: Antimicrobial activity against Staphylococcus aureus ATCC 25923 assessed as zone of inhibition at 10 mg for 24 hrs at 37 degC by disk diffusion test; assay type: functional
[23] = test system: Staphylococcus epidermidis; test: Antimicrobial activity against Staphylococcus epidermidis ATCC 12228 assessed as zone of inhibition at 10 mg for 24 hrs at 37 degC by disk diffusion test; assay type: functional
Klebsiella pneumoniae = test: Antimicrobial activity against Klebsiella pneumoniae ATCC 13882 assessed as zone of inhibition at 10 mg for 24 hrs at 37 degC by disk diffusion test; assay type: functional, organism-based
Procedure, shortened: (§3)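 Agar well diffusion following NCCLS disc susceptibility guidance. Compounds were held as 1000 µg/mL stocks in DMSO. Broth cultures (18–24 h) were adjusted to 0.5 McFarland (1×10^8 cells/mL) and spread on Mueller Hinton agar. A 6 mm well was cut and filled with 30 µL compound. Plates were incubated 24 h at 37 °C, and the inhibition zone diameter was measured in mm.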

Pseudomonas aeruginosa = test: Antimicrobial activity against Pseudomonas aeruginosa ATCC 35032 assessed as zone of inhibition at 10 mg for 24 hrs at 37 degC by disk diffusion test; assay type: functional, organism-based; procedure, shortened: as §3
Proteus vulgaris = test: Antimicrobial activity against Proteus vulgaris ATCC 33420 assessed as zone of inhibition at 10 mg by disk diffusion test; assay type: functional, organism-based
Enterococcus faecalis [24] = test: Antimicrobial activity against Enterococcus faecalis ATCC 29212 assessed as zone of inhibition at 10 mg for 24 hrs at 37 degC by disk diffusion test; assay type: functional; procedure, shortened: as §3
Bacillus cereus = test: Antimicrobial activity against Bacillus cereus ATCC 11778 assessed as zone of inhibition at 10 mg for 24 hrs at 30 degC by disk diffusion test; assay type: functional, organism-based
Procedure, shortened: (§4)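 Well diffusion on Mueller Hinton agar per NCCLS disc susceptibility tests. DMSO stocks were 1000 µg/mL. Bacterial broth cultures (18–24 h) were adjusted to 0.5 McFarland, about 1×10^8 cells/mL. A 6 mm well received 30 µL compound. Incubation was 24 h at 30 °C, and zone diameters were read in mm. B. thuringiensis was a fecal clinical isolate grown in nutrient broth.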

Bacillus subtilis [25] = test: Antimicrobial activity against Bacillus subtilis ATCC 6633 assessed as zone of inhibition at 10 mg by disk diffusion test; assay type: functional, organism-based
Bacillus thuringiensis = test: Antimicrobial activity against Bacillus thuringiensis assessed as zone of inhibition at 10 mg for 24 hrs at 30 degC by disk diffusion test; assay type: functional, organism-based; procedure, shortened: as §4
Cyberlindnera jadinii = test: Antimicrobial activity against Candida utilis ATCC 9950 assessed as zone of inhibition at 100 mg for 24 hrs at 30 degC by disk diffusion test; assay type: functional, organism-based
Procedure, shortened: (§5)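 Yeast well-diffusion assay on Mueller Hinton agar following NCCLS disc susceptibility procedure. Compound stocks were 1000 µg/mL in DMSO. Yeast broth cultures (18–24 h) were adjusted to 0.5 McFarland, about 1×10^6 cells/mL. A 6 mm well was loaded with 30 µL compound. Plates were incubated at 30 °C for 24 h, and inhibition zones were measured in mm. C. glabrata and C. tropicalis were precultured in malt extract broth.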

Candida tropicalis = test: Antimicrobial activity against Candida tropicalis assessed as zone of inhibition at 100 mg for 24 hrs at 30 degC by disk diffusion test; assay type: functional, organism-based; procedure, shortened: as §5
Nakaseomyces glabratus = test: Antimicrobial activity against Candida glabrata assessed as zone of inhibition at 100 mg for 24 hrs at 30 degC by disk diffusion test; assay type: functional, organism-based; procedure, shortened: as §5
Saccharomyces cerevisiae = test: Antimicrobial activity against Saccharomyces cerevisiae ATCC 9763 assessed as zone of inhibition at 100 mg for 24 hrs at 30 degC by disk diffusion test; assay type: functional, organism-based; procedure, shortened: as §5

Compound: CC[C@H]1OC(=O)[C@H](C)[C@@H](O[C@H]2C[C@@](C)(OC)[C@@H](O)[C@H](C)O2)[C@H](C)[C@@H](O[C@@H]2O[C@H](C)C[C@H](N(C)C)[C@H]2O)[C@](C)(O)C[C@@H](C)C(=O)[C@H](C)[C@@H](O)[C@]1(C)O [ERYTHROMYCIN]
- zone of inhibition at 15000 µg/disc (Micrococcus luteus [1]): 30 mm
- diameter of the inhibition zone (DIZ) (Enterococcus faecalis [2]): inactive
- diameter of the inhibition zone (DIZ) (Bacillus subtilis [3]): 25 mm

Compound: CC(=O)O[C@H]1C(=O)[C@@]2(C)[C@H]([C@H](OC(=O)c3ccccc3)[C@]3(O)C[C@H](OC(=O)[C@H](O)[C@@H](NC(=O)c4ccccc4)c4ccccc4)C(C)=C1C3(C)C)[C@]1(OC(C)=O)CO[C@@H]1C[C@@H]2O [PACLITAXEL]
- IC50 (HL-60 [4]): 0.32 µM
- IC50 (HT-29 [5]): 0.29 µM
- IC50 (Caco-2 [6]): 0.31 µM
- IC50 [7]: 0.35 µM
- IC50 (MCF7 [8]): 0.33 µM
- IC50 (HeLa [9]): 0.29 µM
- Activity (HL-60 [10]): 53%
- Activity (HT-29 [11]): 52%
- Activity (Caco-2 [12]): 52%
- Activity (SAOS-2 [13]): 42%
- Activity (MCF7 [14]): 50%
- Activity (HeLa [15]): 44%
- Activity (HL-60 [16]): 0%
- Activity (HT-29 [17]): 2%
- Activity (Caco-2 [18]): 2%
- Activity (SAOS-2 [19]): 1%
- Activity (MCF7 [20]): 1%
- Activity (HeLa [21]): 2%

Compound: GENTAMICIN
- inhibition zone (IZ) (Escherichia coli): 21 mm
- inhibition zone (IZ) (Salmonella typhimurium): 16 mm
- inhibition zone (IZ) (Micrococcus luteus [22]): 15 mm
- inhibition zone (IZ) (Staphylococcus aureus): 20 mm
- inhibition zone (IZ) [23]: 17 mm
- inhibition zone (IZ) (Klebsiella pneumoniae): 19 mm
- inhibition zone (IZ) (Pseudomonas aeruginosa): 20 mm
- inhibition zone (IZ) (Proteus vulgaris): 24 mm
- inhibition zone (IZ) (Enterococcus faecalis [24]): 11 mm
- inhibition zone (IZ) (Bacillus cereus): 24 mm
- inhibition zone (IZ) (Bacillus subtilis [25]): 20 mm
- inhibition zone (IZ) (Bacillus thuringiensis): 21 mm

Compound: NYSTATIN
- inhibition zone (IZ) (Cyberlindnera jadinii): 21 mm
- inhibition zone (IZ) (Candida tropicalis): 15 mm
- inhibition zone (IZ) (Nakaseomyces glabratus): 16 mm
- inhibition zone (IZ) (Saccharomyces cerevisiae): 15 mm
